Data published in ChEMBL document CHEMBL4251593, “Nontoxic combretafuranone analogues with high in vitro antibacterial activity” (Eur J Med Chem, 2018).
In brackets after ≈: the same amount, converted by molar mass. Activity calls are given as the source filed them. The rule behind the calls is not given here.

How the values were obtained:
[1] = tested on: Candida albicans; assay: Antifungal activity against Candida albicans ATCC 90028 up to 1 mM after 24 to 48 hrs by microdilution assay; format: functional, organism-based
Method in brief: (§1)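 Fungal microdilution following modified CLSI M27-A3/M38-A2, in RPMI 1640 with L-glutamine and 0.165 M MOPS at pH 7.0, with DMSO no more than 2% final. Compounds were 2-fold serially diluted from 2000 to 0.488 µmol/l. The inoculum was 5×10^3 cfu/ml. Incubation was at 35 °C, read visually at 24/48 h (T. mentagrophytes at 72/120 h). MIC was IC80 for yeasts and IC50 for filamentous fungi, determined twice in duplicate.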

[2] = tested on: Pichia kudriavzevii; assay: Antifungal activity against Candida krusei E28 clinical isolate up to 1 mM after 24 to 48 hrs by microdilution assay; format: functional, organism-based; method in brief: as §1
[3] = tested on: Pseudomonas aeruginosa; assay: Antibacterial activity against Pseudomonas aeruginosa ATCC 9027 after 48 hrs by microdilution assay; format: functional; details: ATCC 9027, 48 h
Method in brief: (§2)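 Broth microdilution in Mueller-Hinton medium buffered to pH 7.4 (±0.2), with DMSO as diluent at no more than 2% final. Compounds were tested as 2-fold serial dilutions from 2000 to 0.488 µmol/l. The inoculum was 0.5 McFarland (1.5×10^8 cfu/ml). Plates were held at 37 °C and read visually at 24 and 48 h. MIC was taken as 95% growth inhibition versus control, determined twice in duplicate.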

[4] = tested on: TERT-RPE1; assay: Induction of apoptosis in human RPE1 cells assessed as caspase 3/7 activity after 24 hrs by caspase-glo luminescent assay; format: cell-based; details: RPE-1, 24 h
Method in brief: (§3)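 Cells were seeded at 500 per well in their growth media and exposed to 12 concentrations from 40 µM to 1 nM, delivered from DMSO, in triplicate. After 24 h, caspase-3/7 activity was read by Caspase-Glo luminescence. Data were normalized and ED50 was fitted by variable-slope nonlinear regression.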

[5] = tested on: Klebsiella pneumoniae; assay: Antibacterial activity against Klebsiella pneumoniae HK11750/08 clinical isolate after 48 hrs by microdilution assay; format: functional; details: HK11750/08, 48 h
[6] = tested on: Trichophyton mentagrophytes; assay: Antifungal activity against Trichophyton mentagrophytes 445 up to 1 mM after 72 to 120 hrs by microdilution assay; format: functional, organism-based; method in brief: as §1
[7] = tested on: HepG2; assay: Cytotoxicity against human HepG2 cells assessed as reduction in cell viability after 48 hrs by ATPlite-based luminescent assay; details: HepG2, 48 h
Method in brief: (§4)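 Cells were grown […] with 10% FBS, glutamax, NEAA and pen/strep at 37 °C, 5% CO2. Media were DMEM for RPE-1, HepG2 and BJ (BJ plus 10 ng/ml bFGF), F-12K for PC3, and IMDM for K562/HL-60. Cells were seeded at 500 per well and dosed from DMSO at 12 concentrations, 40 µM to 1 nM, in triplicate. After 48 h, intracellular ATP was read by luminescence. ED50 was obtained by variable-slope nonlinear regression.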

[8] = tested on: Staphylococcus aureus; assay: Antibacterial activity against Staphylococcus aureus ATCC 6538 after 24 hrs by microdilution assay; format: functional; details: ATCC 6538, 24 h
[9] = tested on: Staphylococcus aureus; assay: Antibacterial activity against Staphylococcus aureus ATCC 6538 after 48 hrs by microdilution assay; format: functional; details: ATCC 6538, 48 h
[10] = tested on: Klebsiella pneumoniae; assay: Antibacterial activity against Klebsiella pneumoniae HK14368/08 clinical isolate after 24 hrs by microdilution assay; format: functional; details: HK14368/08, 24 h
[11] = tested on: Staphylococcus aureus; assay: Antibacterial activity against methicillin-resistant Staphylococcus aureus HK5996/08 clinical isolate after 24 hrs by microdilution assay; format: functional; details: HK5996/08, 24 h
[12] = tested on: PC-3; assay: Induction of apoptosis in human PC3 cells assessed as caspase 3/7 activity after 24 hrs by caspase-glo luminescent assay; format: cell-based; details: PC-3, 24 h; method in brief: as §3
[13] = tested on: Aspergillus fumigatus; assay: Antifungal activity against Aspergillus fumigatus 231 up to 1 mM after 24 to 48 hrs by microdilution assay; format: functional, organism-based; method in brief: as §1
[14] = tested on: MCF7; assay: Cytotoxicity against human MCF7 cells assessed as reduction in cell viability after 48 hrs by ATPlite-based luminescent assay; details: MCF7, 48 h
[15] = tested on: Klebsiella pneumoniae; assay: Antibacterial activity against Klebsiella pneumoniae HK14368/08 clinical isolate after 48 hrs by microdilution assay; format: functional; details: HK14368/08, 48 h
[16] = tested on: Enterococcus sp.; assay: Antibacterial activity against Enterococcus sp. HK14365/08 clinical isolate after 24 hrs by microdilution assay; format: functional; details: HK14365/08, 24 h
[17] = tested on: TERT-RPE1; assay: Cytotoxicity against human RPE1 cells assessed as reduction in cell viability after 48 hrs by ATPlite-based luminescent assay; details: RPE-1, 48 h; method in brief: as §4
[18] = tested on: Staphylococcus aureus; assay: Antibacterial activity against methicillin-resistant Staphylococcus aureus HK5996/08 clinical isolate after 48 hrs by microdilution assay; format: functional; details: HK5996/08, 48 h
[19] = tested on: HL-60; assay: Cytotoxicity against human HL60 cells assessed as reduction in cell viability after 48 hrs by ATPlite-based luminescent assay; details: HL-60, 48 h; method in brief: as §4
[20] = tested on: HepG2; assay: Induction of apoptosis in human HepG2 cells assessed as caspase 3/7 activity after 24 hrs by caspase-glo luminescent assay; format: cell-based; details: HepG2, 24 h; method in brief: as §3
[21] = tested on: Escherichia coli; assay: Antibacterial activity against Escherichia coli ATCC 8739 after 48 hrs by microdilution assay; format: functional; details: ATCC 8739, 48 h; method in brief: as §2
[22] = tested on: PC-3; assay: Cytotoxicity against human PC3 cells assessed as reduction in cell viability after 48 hrs by ATPlite-based luminescent assay; details: PC-3, 48 h; method in brief: as §4
[23] = tested on: Candida tropicalis; assay: Antifungal activity against Candida tropicalis 156 clinical isolate up to 1 mM after 24 to 48 hrs by microdilution assay; format: functional, organism-based; method in brief: as §1
[24] = tested on: BJ; assay: Cytotoxicity against human BJ cells assessed as reduction in cell viability after 48 hrs by ATPlite-based luminescent assay; method in brief: as §4
[25] = tested on: Pichia kudriavzevii; assay: Antifungal activity against Candida krusei ATCC 6258 up to 1 mM after 24 to 48 hrs by microdilution assay; format: functional, organism-based; method in brief: as §1
[26] = tested on: Escherichia coli; assay: Antibacterial activity against Escherichia coli ATCC 8739 after 24 hrs by microdilution assay; format: functional; details: ATCC 8739, 24 h; method in brief: as §2
[27] = tested on: Candida parapsilosis; assay: Antifungal activity against Candida parapsilosis ATCC 22019 up to 1 mM after 24 to 48 hrs by microdilution assay; format: functional, organism-based; method in brief: as §1
[28] = tested on: K562; assay: Cytotoxicity against human K562 cells assessed as reduction in cell viability after 48 hrs by ATPlite-based luminescent assay; details: K562, 48 h; method in brief: as §4
[29] = tested on: Staphylococcus epidermidis; assay: Antibacterial activity against Staphylococcus epidermidis HK6966/08 clinical isolate after 48 hrs by microdilution assay; format: functional; details: HK6966/08, 48 h
[30] = tested on: Pseudomonas aeruginosa; assay: Antibacterial activity against Pseudomonas aeruginosa ATCC 9027 after 24 hrs by microdilution assay; format: functional; details: ATCC 9027, 24 h; method in brief: as §2
[31] = tested on: Nakaseomyces glabratus; assay: Antifungal activity against Candida glabrata 20/I clinical isolate up to 1 mM after 24 to 48 hrs by microdilution assay; format: functional, organism-based; method in brief: as §1
[32] = tested on: K562; assay: Induction of apoptosis in human K562 cells assessed as caspase 3/7 activity after 24 hrs by caspase-glo luminescent assay; format: cell-based; details: K562, 24 h; method in brief: as §3
[33] = tested on: HL-60; assay: Induction of apoptosis in human HL60 cells assessed as caspase 3/7 activity after 24 hrs by caspase-glo luminescent assay; format: cell-based; details: HL-60, 24 h; method in brief: as §3
[34] = tested on: Staphylococcus epidermidis; assay: Antibacterial activity against Staphylococcus epidermidis HK6966/08 clinical isolate after 24 hrs by microdilution assay; format: functional; details: HK6966/08, 24 h
[35] = tested on: Candida albicans; assay: Antifungal activity against Candida albicans ATCC 44859 up to 1 mM after 24 to 48 hrs by microdilution assay; format: functional, organism-based; method in brief: as §1
[36] = tested on: Clavispora lusitaniae; assay: Antifungal activity against Candida lusitaniae 2446/I clinical isolate up to 1 mM after 24 to 48 hrs by microdilution assay; format: functional, organism-based; method in brief: as §1
[37] = tested on: Enterococcus sp.; assay: Antibacterial activity against Enterococcus sp. HK14365/08 clinical isolate after 48 hrs by microdilution assay; format: functional; details: HK14365/08, 48 h
[38] = tested on: Lichtheimia corymbifera; assay: Antifungal activity against Absidia corymbifera 272 up to 1 mM after 24 to 48 hrs by microdilution assay; format: functional, organism-based; method in brief: as §1
[39] = tested on: Trichosporon asahii; assay: Antifungal activity against Trichosporon asahii 1188 clinical isolate up to 1 mM after 24 to 48 hrs by microdilution assay; format: functional, organism-based; method in brief: as §1
[40] = tested on: Klebsiella pneumoniae; assay: Antibacterial activity against Klebsiella pneumoniae HK11750/08 clinical isolate after 24 hrs by microdilution assay; format: functional; details: HK11750/08, 24 h

SMILES	Activity [1]	Activity [2]	MIC95 [3]	IC50 [4]	MIC95 [5]	Activity [6]	IC50 [7]	MIC95 [8]	MIC95 [9]	MIC95 [10]	MIC95 [11]	IC50 [12]	Activity [13]	IC50 [14]	MIC95 [15]	MIC95 [16]	IC50 [17]	MIC95 [18]	IC50 [19]	IC50 [20]	also measured
COc1ccc(C2=C(c3cccc(Cl)c3Cl)C(=O)OC2(CO)CO)cc1	inactive	inactive	> 500 µM	> 40 µM	> 500 µM	inactive	> 40 µM	7.81 µM (≈ 3.09 µg/mL)	15.6 µM (≈ 6.17 µg/mL)	> 500 µM	62.5 µM (≈ 24.7 µg/mL)	> 40 µM	inactive	> 40 µM	> 500 µM	500 µM (≈ 198 µg/mL)	> 40 µM	125 µM (≈ 49.4 µg/mL)	> 40 µM	> 40 µM	MIC95 [21]: > 500 µM; IC50 [22]: > 40 µM; Activity [23]: inactive; IC50 [24]: > 40 µM; Activity [25]: inactive; MIC95 [26]: > 500 µM; Activity [27]: inactive; IC50 [28]: > 40 µM; MIC95 [29]: 250 µM (≈ 98.8 µg/mL); MIC95 [30]: > 500 µM; Activity [31]: inactive; IC50 [32]: > 40 µM; IC50 [33]: > 40 µM; MIC95 [34]: 250 µM (≈ 98.8 µg/mL); Activity [35]: inactive; Activity [36]: inactive; MIC95 [37]: > 500 µM; Activity [38]: inactive; Activity [39]: inactive; MIC95 [40]: > 500 µM
Cc1ccc(C2=C(c3ccc(Br)cc3)C(=O)OC2CO)cc1 (stereo not given)	inactive	inactive	> 500 µM	> 40 µM	> 500 µM	inactive	> 40 µM	15.6 µM (≈ 5.61 µg/mL)	15.6 µM (≈ 5.61 µg/mL)	> 500 µM	62.5 µM (≈ 22.5 µg/mL)	> 40 µM	inactive	> 40 µM	> 500 µM	500 µM (≈ 180 µg/mL)	> 40 µM	62.5 µM (≈ 22.5 µg/mL)	21.3 µM	> 40 µM	MIC95 [21]: > 500 µM; IC50 [22]: > 40 µM; Activity [23]: inactive; IC50 [24]: > 40 µM; Activity [25]: inactive; MIC95 [26]: > 500 µM; Activity [27]: inactive; IC50 [28]: 31.4 µM; MIC95 [29]: 62.5 µM (≈ 22.5 µg/mL); MIC95 [30]: > 500 µM; Activity [31]: inactive; IC50 [32]: 46.7 µM; IC50 [33]: > 40 µM; MIC95 [34]: 62.5 µM (≈ 22.5 µg/mL); Activity [35]: inactive; Activity [36]: inactive; MIC95 [37]: > 500 µM; Activity [38]: inactive; Activity [39]: inactive; MIC95 [40]: > 500 µM
